Measured values from ChEMBL document CHEMBL1124257, “An examination of O-2-isocephems as orally absorbable antibiotics” (J Med Chem, 1988).
≈ marks a conversion by molar mass, not a printed value.

What was measured:
Streptococcus pneumoniae [1] = assay: Protective dose (PD50) against Streptococcus pneumoniae infected mice; assay type: functional; conditions: for ED50: Streptococcus pneumoniae, read-out: PD50
Procedure, shortened: (§1)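 Male Swiss-Webster mice (20 ± 2 g) were challenged intraperitoneally with enough bacteria to kill untreated controls within 72 h. Drug was given orally by gavage twice: at 0 and 2 h after E. coli challenge, or at 1 and 3.5 h after S. pneumoniae challenge. PD50 is the dose in mg/kg per dose that protects 50% of animals.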

Escherichia coli [2] = assay: Minimum inhibitory concentration (MIC) […] against Escherichia coli.; assay type: functional
Procedure, shortened: (§2)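 For each organism, an overnight culture was grown in Mueller-Hinton broth at 37 °C. Twofold microtiter dilutions in Nutrient Broth covered 0.005–125 µg/mL. Each well received about 10^4 organisms, and plates were incubated 18 h at 37 °C. MIC was the lowest concentration giving no visible growth.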

Mus musculus [3] = species on record: Mus musculus; assay: Percentage of dose recovered after 0-6 hr in the urine of mice was measured.; assay type: ADME, organism-based; conditions: in vivo
Procedure, shortened: (§3)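 Male Swiss-Webster mice (20 ± 2 g) were given a single 50 mg/kg oral dose by gavage. Blood concentrations and urine levels were measured by microbiological assay, and urinary recovery was taken over 0–6 h.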

Proteus mirabilis = assay: Minimum inhibitory concentration (MIC) against Proteus mirabilis by 2-fold microdilution technique.; assay type: functional; procedure, shortened: as §2
Haemophilus influenzae = assay: Minimum inhibitory concentration (MIC) against Haemophilus influenzae by 2-fold microdilution technique.; assay type: functional; procedure, shortened: as §2
Mus musculus [4] = assay: Area under curve(AUC) was measured in mice after oral administration.; assay type: ADME, organism-based; parameters: concentration or dose not given beside the values; unit not given here; conditions: in vivo; procedure, shortened: as §3
Escherichia coli [5] = assay: Minimum inhibitory concentration (MIC) against Escherichia coli by 2-fold microdilution technique.; assay type: functional; procedure, shortened: as §2
Streptococcus pneumoniae [6] = assay: Minimum inhibitory concentration (MIC) […] against Streptococcus pneumoniae.; assay type: functional; procedure, shortened: as §2
Escherichia coli [7] = assay: Protective dose (PD50) against Escherichia coli infected mice; assay type: functional; conditions: read-out: PD50; procedure, shortened: as §1
Klebsiella pneumoniae = assay: Minimum inhibitory concentration (MIC) against Klebsiella pneumoniae by 2-fold microdilution technique.; assay type: functional; procedure, shortened: as §2
Enterococcus faecalis = assay: Minimum inhibitory concentration (MIC) against Streptococcus faecalis by 2-fold microdilution technique.; assay type: functional; procedure, shortened: as §2
Streptococcus pneumoniae [8] = assay: Minimum inhibitory concentration (MIC) against Streptococcus pneumoniae by 2-fold microdilution technique; assay type: functional; procedure, shortened: as §2
Streptococcus pyogenes = assay: Minimum inhibitory concentration (MIC) against Streptococcus pyogenes by 2-fold microdilution technique; assay type: functional; procedure, shortened: as §2
Staphylococcus aureus = assay: Minimum inhibitory concentration (MIC) against Staphylococcus aureus by 2-fold microdilution technique.; assay type: functional; procedure, shortened: as §2
[9] = (§4) Cmax was measured in mice after an oral dose of 50 mg/kg.; assay type: ADME, organism-based; parameters: dose 50 mg/kg, route oral; conditions: mouse, in vivo; procedure, shortened: as §3
[10] = Half life was measured.; assay type: ADME; procedure, shortened: as §3
Mus musculus [11] = assay: as §4; assay type: ADME, organism-based; parameters: dose 50 mg/kg, route oral; conditions: in vivo; procedure, shortened: as §3
[12] = Escherichia coli, read-out: MIC
[13] = Proteus mirabilis, read-out: MIC
[14] = Haemophilus influenzae, read-out: MIC
[15] = Streptococcus pneumoniae, read-out: MIC
[16] = Klebsiella pneumoniae, read-out: MIC
[17] = Enterococcus faecalis, read-out: MIC
[18] = Streptococcus pyogenes, read-out: MIC
[19] = Staphylococcus aureus, read-out: MIC

C=CCC1=C(C(=O)O)N2C(=O)[C@@H](NC(=O)[C@H](N)c3ccc(O)cc3)[C@H]2CO1
ED50 (Streptococcus pneumoniae [1]): 1 mg/kg
MIC (Escherichia coli [2]; [12]): 4 µg/mL (≈ 10.7 µM)
Urinary recovery (% of dose, 0-6 h) (Mus musculus [3]): 46%
MIC (Proteus mirabilis; [13]): 1 µg/mL (≈ 2.68 µM)
MIC (Haemophilus influenzae; [14]): 2 µg/mL (≈ 5.36 µM)
AUC (Mus musculus [4]): 32
MIC (Escherichia coli [5]; [12]): 2 µg/mL (≈ 5.36 µM)
MIC (Streptococcus pneumoniae [6]; [15]): 0.016 µg/mL (≈ 0.0429 µM)
ED50 (Escherichia coli [7]): 9.2 mg/kg
MIC (Klebsiella pneumoniae; [16]): 16 µg/mL (≈ 42.9 µM)
MIC (Enterococcus faecalis; [17]): 1 µg/mL (≈ 2.68 µM)
MIC (Streptococcus pneumoniae [8]; [15]): 0.03 µg/mL (≈ 0.0804 µM)
MIC (Streptococcus pyogenes; [18]): 0.008 µg/mL (≈ 0.0214 µM)
MIC (Staphylococcus aureus; [19]): 0.13 µg/mL (≈ 0.348 µM)
Cmax [9]: 31000 ng/mL
half-life [10]: 32 min

N[C@@H](C(=O)N[C@@H]1C(=O)N2C(C(=O)O)=C(/C=C\C(F)(F)F)OC[C@H]12)c1ccc(O)cc1 (relative stereo)
ED50 (Streptococcus pneumoniae [1]): 2.7 mg/kg
MIC (Escherichia coli [2]; [12]): 2 µg/mL (≈ 4.68 µM)
MIC (Proteus mirabilis; [13]): 16 µg/mL (≈ 37.4 µM)
MIC (Haemophilus influenzae; [14]): 2 µg/mL (≈ 4.68 µM)
MIC (Escherichia coli [5]; [12]): 2 µg/mL (≈ 4.68 µM)
MIC (Streptococcus pneumoniae [6]; [15]): 0.016 µg/mL (≈ 0.0374 µM)
ED50 (Escherichia coli [7]): > 50 mg/kg
MIC (Klebsiella pneumoniae; [16]): 32 µg/mL (≈ 74.9 µM)
MIC (Enterococcus faecalis; [17]): 0.06 µg/mL (≈ 0.14 µM)
MIC (Streptococcus pneumoniae [8]; [15]): 0.016 µg/mL (≈ 0.0374 µM)
MIC (Streptococcus pyogenes; [18]): 0.008 µg/mL (≈ 0.0187 µM)
MIC (Staphylococcus aureus; [19]): 0.5 µg/mL (≈ 1.17 µM)

C/C=C\C1=C(C(=O)O)N2C(=O)[C@@H](NC(=O)[C@H](N)c3ccc(O)cc3)[C@H]2CO1 (relative stereo)
ED50 (Streptococcus pneumoniae [1]): 0.3 mg/kg
MIC (Escherichia coli [2]; [12]): 2 µg/mL (≈ 5.36 µM)
Urinary recovery (% of dose, 0-6 h) (Mus musculus [3]): 25%
MIC (Proteus mirabilis; [13]): 1 µg/mL (≈ 2.68 µM)
MIC (Haemophilus influenzae; [14]): 2 µg/mL (≈ 5.36 µM)
AUC (Mus musculus [4]): 23
MIC (Escherichia coli [5]; [12]): 2 µg/mL (≈ 5.36 µM)
MIC (Streptococcus pneumoniae [6]; [15]): 0.03 µg/mL (≈ 0.0804 µM)
ED50 (Escherichia coli [7]): 19 mg/kg
MIC (Klebsiella pneumoniae; [16]): 16 µg/mL (≈ 42.9 µM)
MIC (Enterococcus faecalis; [17]): 1 µg/mL (≈ 2.68 µM)
MIC (Streptococcus pneumoniae [8]; [15]): 0.03 µg/mL (≈ 0.0804 µM)
MIC (Streptococcus pyogenes; [18]): 0.016 µg/mL (≈ 0.0429 µM)
MIC (Staphylococcus aureus; [19]): 0.25 µg/mL (≈ 0.67 µM)
Cmax [9]: 15000 ng/mL
half-life [10]: 52 min

C/C=C/C1=C(C(=O)O)N2C(=O)[C@@H](NC(=O)[C@H](N)c3ccc(O)cc3)[C@H]2CO1 (relative stereo)
ED50 (Streptococcus pneumoniae [1]): 1.8 mg/kg
MIC (Escherichia coli [2]; [12]): 2 µg/mL (≈ 5.36 µM)
Urinary recovery (% of dose, 0-6 h) (Mus musculus [3]): 5%
MIC (Proteus mirabilis; [13]): 0.5 µg/mL (≈ 1.34 µM)
MIC (Haemophilus influenzae; [14]): 2 µg/mL (≈ 5.36 µM)
AUC (Mus musculus [4]): 30
MIC (Escherichia coli [5]; [12]): 2 µg/mL (≈ 5.36 µM)
MIC (Streptococcus pneumoniae [6]; [15]): 0.03 µg/mL (≈ 0.0804 µM)
ED50 (Escherichia coli [7]): > 50 mg/kg
MIC (Klebsiella pneumoniae; [16]): 8 µg/mL (≈ 21.4 µM)
MIC (Enterococcus faecalis; [17]): 1 µg/mL (≈ 2.68 µM)
MIC (Streptococcus pneumoniae [8]; [15]): 0.03 µg/mL (≈ 0.0804 µM)
MIC (Streptococcus pyogenes; [18]): 0.016 µg/mL (≈ 0.0429 µM)
MIC (Staphylococcus aureus; [19]): 0.25 µg/mL (≈ 0.67 µM)
Cmax [9]: 11000 ng/mL
half-life [10]: 110 min

C/C=C/C1=C(C(=O)O)N2C(=O)[C@@H](NC(=O)[C@H](N)c3ccc(O)cc3)[C@H]2SC1.O (relative stereo; 56) [CEFPROZIL, (E)-]
ED50 (Streptococcus pneumoniae [1]): 0.4 mg/kg
MIC (Escherichia coli [2]): 2 µg/mL
Urinary recovery (% of dose, 0-6 h) (Mus musculus [3]): 85%
MIC (Proteus mirabilis): 0.25 µg/mL
MIC (Haemophilus influenzae; [14]): 2 µg/mL
AUC (Mus musculus [4]): 42
MIC (Escherichia coli [5]): 1 µg/mL
MIC (Streptococcus pneumoniae [6]): 0.016 µg/mL
ED50 (Escherichia coli [7]): 1.2 mg/kg
MIC (Klebsiella pneumoniae): 2 µg/mL
MIC (Enterococcus faecalis; [17]): 2 µg/mL
MIC (Streptococcus pneumoniae [8]; [15]): 0.03 µg/mL
MIC (Streptococcus pyogenes; [18]): 0.016 µg/mL
MIC (Staphylococcus aureus; [19]): 0.13 µg/mL
Cmax [9]: 46000 ng/mL
half-life [10]: 29 min

C/C=C/C1=C(C(=O)O)N2C(=O)[C@@H](NC(=O)[C@H](N)c3ccc(O)cc3)[C@H]2SC1.O (relative stereo; 57) [CEFPROZIL, (E)-]
PD50 (Streptococcus pneumoniae [1]): 0.5 mg/kg
MIC (Escherichia coli [2]): 8 µg/mL
Urinary recovery (% of dose, 0-6 h) (Mus musculus [3]): 65%
MIC (Proteus mirabilis): 1 µg/mL
MIC (Haemophilus influenzae): 4 µg/mL
AUC (Mus musculus [4]): 45
MIC (Escherichia coli [5]): 8 µg/mL
MIC (Streptococcus pneumoniae [6]): 0.06 µg/mL
MIC (Klebsiella pneumoniae): 8 µg/mL
MIC (Enterococcus faecalis): 4 µg/mL
MIC (Streptococcus pneumoniae [8]): 0.06 µg/mL
MIC (Streptococcus pyogenes): 0.03 µg/mL
MIC (Staphylococcus aureus): 0.25 µg/mL
Cmax (Mus musculus [11]): 35000 ng/mL
T1/2 [10]: 47 min

N[C@@H](C(=O)N[C@@H]1C(=O)N2C(C(=O)O)=C(Cl)CS[C@H]12)c1ccccc1.O [CEFACLOR]
MIC (Proteus mirabilis; [13]): 0.25 µg/mL
MIC (Haemophilus influenzae; [14]): 1 µg/mL
MIC (Escherichia coli [5]; [12]): 1 µg/mL
MIC (Klebsiella pneumoniae; [16]): 1 µg/mL
MIC (Enterococcus faecalis; [17]): 16 µg/mL
MIC (Streptococcus pneumoniae [8]; [15]): 0.5 µg/mL
MIC (Streptococcus pyogenes; [18]): 0.25 µg/mL
MIC (Staphylococcus aureus; [19]): 0.25 µg/mL

CC1=C(C(=O)O)N2C(=O)[C@@H](NC(=O)[C@H](N)c3ccccc3)[C@H]2SC1 [CEPHALEXIN ANHYDROUS]
MIC (Proteus mirabilis; [13]): 4 µg/mL (≈ 11.5 µM)
MIC (Haemophilus influenzae; [14]): 4 µg/mL (≈ 11.5 µM)
MIC (Escherichia coli [5]; [12]): 8 µg/mL (≈ 23 µM)
MIC (Klebsiella pneumoniae; [16]): 16 µg/mL (≈ 46.1 µM)
MIC (Enterococcus faecalis; [17]): 32 µg/mL (≈ 92.1 µM)
MIC (Streptococcus pneumoniae [8]; [15]): 0.5 µg/mL (≈ 1.44 µM)
MIC (Streptococcus pyogenes; [18]): 0.5 µg/mL (≈ 1.44 µM)
MIC (Staphylococcus aureus; [19]): 0.5 µg/mL (≈ 1.44 µM)
